Screens as filed in PubChem.
This is a sample that favours compounds with a hit; in the whole collection about 2.2% have one here.
DNA FID counter-1 – counter-screen for HCV NS3 helicase inhibitors: DNA intercalator displacement. DNA fluorescent intercalator displacement, fluorescence. AID 1845. inhibition, % at 7.9 µM. 290,000 tested, 0.17% active;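 further: higher means more ethidium bromide displaced from hairpin DNA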
NS3 helicase inh – HCV NS3 helicase inhibition. NS3 helicase DNA unwinding, Cy5 molecular beacon fluorescence. inhibition, % at 10.9 µM. 290,000 tested, 0.56% active. AID 1800;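 active means inhibition above the mean of all tested compounds plus 3 SD, set per campaign, cut at about 35% in these data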
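test system = hepatitis C virus NS3 helicase domain fragment enzyme | reagent = annealed dual-labelled DNA beacon duplex, ATP-started | times = 1 h at 25 °C | detection = Cy5 fluorescence, 0 and 60 min reads | read-out basis = percent inhibition from t60/t0 fluorescence ratio | control set = DMSO and thioflavine S | replication = one well per compound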
HCV core dimer – blocks dimerization of HCV core protein | TR-FRET GST/Flag-core106 dimerization, 1536-well | inhibition, % at 5 µM | 300,000 tested, 0.33% active | AID 1899;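 active means inhibition above the mean of all tested compounds plus 3 SD, set per screening campaign, cut at about 45% in these data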
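Assay system: Tagged HCV core106 pair (GST and Flag) | Buffer or medium: KF-containing HEPES buffer, pH 7.45, DTT, CHAPS, BSA | Also added: Eu donor and XL665 acceptor anti-tag antibodies | Dosing: One concentration, 5 µM, in 0.5% DMSO | Timing: 4 h at 22.5 °C | Technique: TR-FRET 671 and 617 nm emission | Repeats: Singlicate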
GPR7 antagonist – human neuropeptides B/W receptor 1 antagonism | inhibition, % at 4.4 µM | GPR7-expressing cells, fluorescence antagonist assay | 290,000 tested, 1.1% active | AID 1861 | P48145; in the data active means inhibition above about 16%, passing the limit was not always enough;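 further: cells stimulated with the agonist NPW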
DAGLB inhibitor – blocks human DAGLB lipase activity | 340,000 tested, 0.059% active | inhibition, % at 5.17 µM | HEK293T DAGLB membrane lysate, EnzChek fluorogenic substrate | Q8NCG7; in the data active means inhibition above about 34%
Target sequence (Q8NCG7 whole entry, looked up): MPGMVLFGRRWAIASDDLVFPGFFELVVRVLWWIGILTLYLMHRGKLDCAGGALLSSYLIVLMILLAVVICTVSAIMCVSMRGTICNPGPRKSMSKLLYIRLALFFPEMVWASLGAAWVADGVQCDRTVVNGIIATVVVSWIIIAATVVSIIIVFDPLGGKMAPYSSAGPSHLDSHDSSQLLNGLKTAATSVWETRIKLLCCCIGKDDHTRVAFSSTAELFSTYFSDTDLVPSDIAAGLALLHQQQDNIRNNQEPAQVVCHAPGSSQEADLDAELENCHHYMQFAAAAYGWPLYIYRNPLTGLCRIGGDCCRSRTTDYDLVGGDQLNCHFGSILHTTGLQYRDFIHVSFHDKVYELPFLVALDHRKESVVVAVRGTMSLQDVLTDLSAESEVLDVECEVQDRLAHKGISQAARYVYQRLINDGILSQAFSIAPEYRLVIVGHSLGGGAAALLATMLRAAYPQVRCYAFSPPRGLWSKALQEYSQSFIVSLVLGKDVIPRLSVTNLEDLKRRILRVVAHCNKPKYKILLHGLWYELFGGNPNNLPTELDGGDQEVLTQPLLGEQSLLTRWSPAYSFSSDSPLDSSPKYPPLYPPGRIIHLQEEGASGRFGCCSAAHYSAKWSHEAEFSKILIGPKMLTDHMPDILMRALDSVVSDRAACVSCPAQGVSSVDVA
GRK2 inh – inhibitors of human GRK2 displacing RNA aptamer; bead flow cytometry, FAM-aptamer displacement from GRK2; P25098; 330,000 tested, 0.59% active; inhibition of aptamer binding, % at 10 µM;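 active means inhibition of aptamer binding above 40%, roughly 3 SD of noise, on plates passing a quality check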;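 further: median bead fluorescence of bound FAM aptamer so fluorescent compounds give negative values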
NS3 helicase cf – HCV NS3 helicase inhibition, confirmation assay | AID 1943 | inhibition, % at 10.9 µM | 1,600 tested, 31% active | NS3 helicase DNA unwinding, Cy5 molecular beacon fluorescence | shares compounds with NS3 helicase inh;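 active means inhibition above the mean of all tested compounds plus 3 SD, cutoff set per campaign, cut at about 36% in these data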
DNA FID counter-2 – counter-screen for HCV NS3 helicase inhibitors: DNA intercalator displacement. inhibition, % at 7.9 µM. DNA fluorescent intercalator displacement, fluorescence. shares compounds with NS3 helicase inh. 1,600 tested, 4% active;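 further: higher means more displacement of ethidium bromide from the DNA hairpin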
DNA FID DR – displaces fluorescent intercalator from DNA, HCV helicase counter-screen; shares compounds with NS3 helicase inh; fluorescent intercalator displacement from DNA, fluorescence; IC50, µM; 120 tested, under 10 active; call rule not given here
Each line names hits and unclear results; the compound was inactive in the other large screens (follow-up assays come after a bar, where shown). Unless noted, no stated cut-off is given here; in the data, active means inhibition above about 37%; inactive means the rest.

CCCc1nc2sc3ccccc3c(=O)c2c(=O)n1Cc1ccco1	NS3 helicase inh 46.4 (no result: HCV core dimer, GRK2 inh) | NS3 helicase cf inactive | DNA FID counter-2 inactive
COc1ccccc1-n1c(SCC(N)=O)nc2sc3c(c2c1=O)CCC3	none
COc1ccc(OC)c(N(CC(=O)NC2CC3CCC2C3)S(=O)(=O)c2ccccc2)c1 (stereo unspecified)	none
CCC(C)N(C(=O)Cn1cnc2c1c(=O)n(C)c(=O)n2C)C1CCS(=O)(=O)C1 (stereo unspecified)	none (no result: DNA FID counter-1, NS3 helicase inh, GPR7 antagonist)
N#C/C(=C\c1ccc(O)c(O)c1)S(=O)(=O)c1ccccc1	NS3 helicase inh 38 | NS3 helicase cf 58 | DNA FID counter-2 inactive | DNA FID DR inactive
Cc1ccc(CNC(=O)CCNC(=O)c2ccc([N+](=O)[O-])cc2)cc1	none (no result: DNA FID counter-1, NS3 helicase inh, HCV core dimer, GPR7 antagonist)
CC(C)(C)OC(=O)N1CCC(CNC(=O)c2ccc(F)cc2F)CC1	NS3 helicase inh 41 (no result: DAGLB inhibitor) | NS3 helicase cf inactive | DNA FID counter-2 inactive
O=C(CSc1nnc(-c2ccc(O)cc2)n1Cc1ccco1)c1cccs1	none
CC1CC(=O)C(C(C2=C(O)CC(C)CC2=O)c2ccccc2)=C(O)C1 (stereo unspecified)	none (no result: DNA FID counter-1, NS3 helicase inh, HCV core dimer, GPR7 antagonist, GRK2 inh)
Cc1ccc(OCc2n[nH]c(=S)n2-c2ccc(Br)cc2)cc1	NS3 helicase inh 37 | NS3 helicase cf inactive | DNA FID counter-2 inactive
O=C(CCN1C(=O)/C(=C/c2ccco2)SC1=S)Nc1ccc(O)cc1C(=O)O	NS3 helicase inh 42 (no result: HCV core dimer) | NS3 helicase cf 66 | DNA FID counter-2 inactive
Cc1n[nH]c(=O)c2c(NC(=O)CSc3nnc(C4CC4)n3C)oc(C)c12	none (no result: DNA FID counter-1, NS3 helicase inh, GPR7 antagonist)
O=C(O)c1cccc(-n2c(/C=C/c3ccccc3)nc3ccccc3c2=O)c1	NS3 helicase inh 53 | NS3 helicase cf 53 | DNA FID counter-2 inactive | DNA FID DR inactive
C=CCN(c1ccc(C(=O)Nc2ccc(NC(C)=O)cc2)cc1)S(C)(=O)=O	none
Cc1ccccc1NC(=O)CSc1nnnn1C	none
NC(=S)NN=CCn1cc([N+](=O)[O-])c(=O)[nH]c1=O	none (no result: DNA FID counter-1, NS3 helicase inh, HCV core dimer, GPR7 antagonist, GRK2 inh)
O=C(COC(=O)c1ccc(Cl)c(S(=O)(=O)N2CCCCC2)c1)NC1CCCCC1	none (no result: DNA FID counter-1, NS3 helicase inh, HCV core dimer, GPR7 antagonist, GRK2 inh)
Cc1ccc2c(c1)N(C(=O)CCC(=O)NC1CCCCCC1)CC(C)O2 (stereo unspecified)	none
COC(=O)c1ccc(CN2CCN(CC(C)C)C(CCO)C2)cc1 (stereo unspecified)	NS3 helicase inh 38 | NS3 helicase cf inactive | DNA FID counter-2 inactive
O=C1/C(=C\c2ccco2)SC(=S)N1C1CCS(=O)(=O)C1 (stereo unspecified)	NS3 helicase inh 38 (no result: DAGLB inhibitor) | NS3 helicase cf inactive | DNA FID counter-2 inactive
Cc1cc(OCC(=O)NC(Cc2c[nH]c3ccc(O)cc23)C(=O)O)c2c(C)c(C)c(=O)oc2c1 (stereo unspecified)	none
CN1CCN(C2=C(NS(=O)(=O)c3cccs3)C(=O)c3ccccc3C2=O)CC1	none
COc1ccc(CN(CCc2ccccc2)Cc2ccccc2)cc1OC	none
O=C(Nc1ccc(Cl)cc1)Nc1ccc(Cl)c(Cl)c1	none (no result: DNA FID counter-1, NS3 helicase inh, HCV core dimer, GPR7 antagonist, DAGLB inhibitor)
O=C(CCCN1C(=O)/C(=C/c2ccco2)SC1=S)Nc1ccccc1C(=O)O	NS3 helicase inh 46 | NS3 helicase cf 73 | DNA FID counter-2 inactive
Cc1ccc(/C=C2\SC(=S)N(C3CCS(=O)(=O)C3)C2=O)cc1 (stereo unspecified)	none
Cc1nnc(SCC2=C(C(=O)O)N3C(=O)C(NC(=O)Cn4nc(C(F)F)c(Cl)c4C)C3SC2)s1 (stereo unspecified)	NS3 helicase inh 45 | NS3 helicase cf 38 | DNA FID counter-2 inactive
